Results reported in PMC8682075 (Biochimie, 2020).
Read-outs that look alike come from different tables or passages of the source.

Tests used:
[1] = target: T1, MMUT (methylmalonyl-CoA mutase) (Homo sapiens, UniProt P22033); test: Coupled thiokinase/DTNB spectrophotometric MMUT activity assay; assay type: biochemical
T1 sequence (P22033 33-750): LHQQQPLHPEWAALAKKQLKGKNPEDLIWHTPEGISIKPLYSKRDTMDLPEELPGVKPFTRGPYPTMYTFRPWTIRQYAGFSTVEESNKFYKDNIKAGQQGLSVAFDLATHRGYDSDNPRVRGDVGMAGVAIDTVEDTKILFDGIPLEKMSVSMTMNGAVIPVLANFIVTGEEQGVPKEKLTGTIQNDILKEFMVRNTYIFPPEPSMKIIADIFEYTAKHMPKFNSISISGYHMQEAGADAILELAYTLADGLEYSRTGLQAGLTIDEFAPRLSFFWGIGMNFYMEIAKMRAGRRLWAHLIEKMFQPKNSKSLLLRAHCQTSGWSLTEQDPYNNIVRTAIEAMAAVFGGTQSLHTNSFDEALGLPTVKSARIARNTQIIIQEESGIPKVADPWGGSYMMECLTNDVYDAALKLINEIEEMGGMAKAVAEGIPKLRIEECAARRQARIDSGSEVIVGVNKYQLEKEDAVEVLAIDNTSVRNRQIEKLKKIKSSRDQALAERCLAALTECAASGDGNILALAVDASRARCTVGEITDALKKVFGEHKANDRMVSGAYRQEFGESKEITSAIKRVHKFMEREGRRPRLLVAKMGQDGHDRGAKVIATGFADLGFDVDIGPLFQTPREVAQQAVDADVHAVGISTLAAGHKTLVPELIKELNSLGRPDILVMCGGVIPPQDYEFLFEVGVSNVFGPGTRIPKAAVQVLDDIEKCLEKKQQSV
In short: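 In the coupled kinetic assay, succinyl-CoA was converted by thiokinase to CoA, which was detected spectrophotometrically with DTNB. C-terminally His-tagged MMUT was at 10 nM. Enzymatically made (R)-methylmalonyl-CoA was fixed at 4 mM. Adenosylated cofactor was varied per cofactor, from 0.031 μM at lowest to 12 μM at highest. K_M,app and k_cat come from ≥5 replicates over ≥2 independent experiments and two biological samples.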

[2] = target: T1, MMUT (methylmalonyl-CoA mutase); conditions: read-out: KM, app; previously reported value ref 57; cited from earlier work
[3] = target: T1, MMUT (methylmalonyl-CoA mutase); conditions: cited from earlier work
[4] = target: T1, MMUT (methylmalonyl-CoA mutase); test: Cobamide equilibrium binding by quenching of intrinsic protein fluorescence; conditions: MMUT 0.2 μM, fluorescence quenching
In short: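 Fluorescence quenching used MMUT at 0.2 μM, from N-terminal His-tag (E. coli BL21(DE3)pLysS) and C-terminal His-tag preparations. Adenosylated cofactor was titrated at 0.19–2.5 μM or 0.23–2.5 μM, depending on cofactor class. Plate-reader excitation/emission was 282/340 nm. Kd came from a quadratic fit allowing for ligand depletion. Values were averaged over ≥5 technical replicates from ≥2 independent experiments.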

[5] = target: T2, MMUT WT (Homo sapiens, UniProt P22033); test: Activity screen; assay type: biochemical; conditions: cobamide 1 μM, MMUT WT 0.01 μM, 30 minutes
T2 sequence (P22033 33-750): T1 sequence (P22033 33-750)
In short: (§1)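 At 30 °C, reaction was started with thiokinase, MgCl₂, ADP and methylmalonyl-CoA. Final levels were cofactor 1 μM and (R)-methylmalonyl-CoA 2 mM. Enzyme was WT 0.01 μM, G717V 1 μM, other variants 0.1 μM. After 30 min, an aliquot went into 2.5 mM DTNB; CoA was taken from A412 (ε 14,150 M⁻¹ cm⁻¹).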

[6] = system: MMUT variants G648D, V633G, G717V, P86L, Y100C, Y231N; test: Activity screen; assay type: biochemical, human; conditions: cobamide 1 μM, variants 0.1 μM (G717V 1 μM), 30 minutes
In short: as §1

MMUT activity with the cobamide (in words) ([1]; coupled spectrophotometric assay): active | Km ([1]; read-out: KM, app, methylmalonyl-CoA 4 mM, MMUT 10 nM): 40 ± 20 nM | Kd [4]: 80 ± 30 nM | activity of WT MMUT with the cobamide (in words) [5]: active
SMILES: C/C1=C2/[N-][C@H]([C@H](CC(N)=O)[C@@]2(C)CCC(=O)NC[C@@H](C)OP(=O)([O-])O[C@H]2[C@@H](O)[C@@H](n3cnc4cc(C)c(C)cc43)O[C@@H]2CO)[C@]2(C)N=C(/C(C)=C3N=C(/C=C4N=C1[C@@H](CCC(N)=O)C\4(C)C)[C@@H](CCC(N)=O)[C@]\3(C)CC(N)=O)[C@@H](CCC(N)=O)[C@]2(C)CC(N)=O.[CH2-][C@H]1O[C@@H](n2cnc3c(N)ncnc32)[C@H](O)[C@@H]1O.[Co] [AdoCbl, adenosylcobalamin, reference compound]
Km [2]: 50 nM | Kd ([3]; previous study of MMUT ref 49): 40 nM | Kd ([3]; previous study of MMUT ref 50): 270 ± 110 nM | activity of MMUT variants with the cobamide (in words) [6]: significantly reduced specific activity
